Experimental data as given in ChEMBL document CHEMBL1122589 (J Med Chem, 1984).
Activity calls are given as the source filed them. The rule behind the calls is not given here.

Key:
Mus musculus [1] = species: Mus musculus; test: Percentage increase in life span of drug-treated tumor bearing controls was determined; format: functional
How it was run: (§1)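 Survival of drug-treated mice bearing ip-inoculated leukemia was compared with untreated tumor-bearing controls. The result is expressed as percentage increase in life span (ILS), and a value above 20% was taken as statistically significant.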

Nucleic Acid = test: Binding constant for DNA by ethidium bromide displacement; format: nucleic-acid assay
L1210 [2] = test: Dose of drug given intraperitoneally on a qd 1-5 schedule that provides the highest ILS value in mice bearing 10E6 ip inoculated L1210 leukemia cells; format: functional, Mus musculus
How it was run: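 Mice inoculated ip with 10⁶ L1210 leukemia cells; drug given ip daily on days 1-5 (qd 1-5). Optimal dose, in mg/kg/day, is the dose giving the highest increase in life span (ILS).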

P388 = test: Dose of drug given intraperitoneally on days 1, 5, and 9 that provides the highest ILS value in mice bearing 10E6 ip inoculated P388 leukemia cells in vivo
L1210 [3] = test: In vitro concentration required to inhibit the growth of L1210 cells in culture by 50% following a 48 hr exposure.; format: functional; details: Mus musculus, L1210, 48 h; read-out: ID50 (the source's name)
Mus musculus [4] = species: Mus musculus; test: Percentage increase in life span of drug-treated tumor bearing controls was determined no. in parentheses =no. of animals out of a 6 group that survived indefinitely; format: functional; how it was run: as §1
L1210 [5] = test: Potency against L1210 leukemia cells in culture in vitro according to the NCI protocols Nanomolar concentration required to inhibit the growth of L1210 cells in culture by 50% following a 48 hr exposure; format: functional; details: Mus musculus, L1210, 48 h; read-out: ID50 (the source's name)
How it was run: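 L1210 leukaemia cells were grown in culture and exposed to drug for 48 h. The value is the drug concentration giving 50% growth inhibition, expressed in nanomolar.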

Mus musculus [6] = test: Dose of drug given intraperitoneally on days 1, 5, and 9 that provides the highest ILS value in mice bearing 10E6 ip inoculated P388 leukemia cells in vivo
Mus musculus [7] = species: Mus musculus; test: Percentage increase in life span of drug-treated tumor bearing controls was determined no. in parentheses are the animals (out of a group of 6) that survived indefinitely; format: functional; how it was run: as §1
Mus musculus [8] = species: Mus musculus; test: Percentage increase in life span of drug-treated tumor bearing controls was determined; IN- Inactive at the highest dose tested; format: functional, organism-based
[9] = Dissociation constant in aqueous DMF.; format: physicochemical
How it was run: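 pKa obtained by UV spectroscopy in 20% aqueous DMF.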

Row | Structure (SMILES) | ILS (Mus musculus [1]) [%] | Log K (Nucleic Acid) | OD (L1210 [2]) [mg/kg] | OD (P388) [mg/kg] | IC50 (L1210 [3]) [nM] | other results
1 | COc1cc(NS(C)(=O)=O)ccc1Nc1c2ccccc2nc2ccccc12 [AMSACRINE] | 114 | 5.57 | 6.7 | – | – | –
2 | CCCCCCCNc1cc(NS(C)(=O)=O)ccc1Nc1c2ccccc2nc2ccccc12 | – | 6.54 | – | 45 | 181 | –
3 | CN(C)c1cc(NS(C)(=O)=O)ccc1Nc1c2ccccc2nc2ccccc12 | – | – | – | 166 | – | ILS (Mus musculus [4]): 210%
4 | CCCCS(=O)(=O)Nc1ccc(Nc2c3ccccc3nc3ccccc23)c(NC)c1 | 67 | 6.66 | – | 45 | 102 | –
5 | CCNc1cc(NS(C)(=O)=O)ccc1Nc1c2ccccc2nc2ccccc12 | 69 | 6.54 | – | 45 | 229 | –
6 | CCCS(=O)(=O)Nc1ccc(Nc2c3ccccc3nc3ccccc23)c(NC)c1 | 73 | 6.61 | – | 20 | 86 | –
7 | CCCCCS(=O)(=O)Nc1ccc(Nc2c3ccccc3nc3ccccc23)c(NC)c1 | 61 | 6.58 | – | 20 | 144 | –
8 | Cc1cc(NS(C)(=O)=O)ccc1Nc1c2ccccc2nc2ccccc12 | 106 | 5.74 | 97 | – | 120 | –
9 | CS(=O)(=O)Nc1ccc(Nc2c3ccccc3nc3ccccc23)c(N)c1 | 106 | 6.28 | 45 | – | 1200 | –
10 | CS(=O)(=O)Nc1ccc(Nc2c3ccccc3nc3ccccc23)cc1 | 107 | – | 45 | – | 35 | –
11 | CCN(CC)c1cc(NS(C)(=O)=O)ccc1Nc1c2ccccc2nc2ccccc12 | – | 5.35 | – | 100 | 4600 | –
12 | CS(=O)(=O)Nc1ccc(Nc2c3ccccc3nc3ccccc23)c(N2CCCC2)c1 | – | 5.49 | – | 45 | 1300 | –
13 | CCCCCNc1cc(NS(C)(=O)=O)ccc1Nc1c2ccccc2nc2ccccc12 | – | 6.42 | – | 30 | – | IC50 (L1210 [5]): 117 nM
14 | CC(=O)NNc1cc(NS(C)(=O)=O)ccc1Nc1c2ccccc2nc2ccccc12 | – | 5.89 | – | – | > 1500 | –
15 | CCCCCCNc1cc(NS(C)(=O)=O)ccc1Nc1c2ccccc2nc2ccccc12 | – | 6.36 | – | 60 | 136 | –
16 | CCCCCCS(=O)(=O)Nc1ccc(Nc2c3ccccc3nc3ccccc23)c(NC)c1 | 36 | 6.41 | – | 100 | 443 | –
17 | CCCCCCCS(=O)(=O)Nc1ccc(Nc2c3ccccc3nc3ccccc23)c(NC)c1 | 47 | 6.44 | – | 45 | 397 | –
18 | CNc1cc(NS(C)(=O)=O)ccc1Nc1c2ccccc2nc2ccccc12 | – | 6.42 | – | – | 71 | OD (Mus musculus [6]): 13.3 mg/kg; ILS (Mus musculus [7]): 152%

Row | Structure (SMILES) | ILS (Mus musculus [1]) [%] | Log K (Nucleic Acid) | OD (L1210 [2]) [mg/kg] | OD (P388) [mg/kg] | IC50 (L1210 [3]) [nM] | other results
19 | CS(=O)(=O)Nc1ccc(Nc2c3ccccc3nc3ccccc23)c(N2CCCCC2)c1 | – | 5.69 | – | 100 | > 1600 | –
20 | CCCCNc1cc(NS(C)(=O)=O)ccc1Nc1c2ccccc2nc2ccccc12 | – | 6.36 | – | 45 | 185 | –
21 | CCS(=O)(=O)Nc1ccc(Nc2c3ccccc3nc3ccccc23)c(NC)c1 | 99 | 6.62 | – | 13.3 | 43 | –
22 | CS(=O)(=O)Nc1ccc(Nc2c3ccccc3nc3ccccc23)c([N+](=O)[O-])c1 | – | 5.61 | >500 | – | 9000 | ILS (Mus musculus [8]): inactive
23 | CS(=O)(=O)Nc1ccc(Nc2c3ccccc3nc3ccccc23)c(NCCO)c1 | 89 | 6.49 | – | 45 | 86 | –
24 | CS(=O)(=O)Nc1ccc(Nc2c3ccccc3nc3ccccc23)c(F)c1 | – | 5.65 | >500 | – | 800 | pKa [9]: 6.62
25 | CCCNc1cc(NS(C)(=O)=O)ccc1Nc1c2ccccc2nc2ccccc12 | – | 6.57 | – | 66 | 286 | –
26 | CS(=O)(=O)Nc1ccc(Nc2c3ccccc3nc3ccccc23)c(OCCO)c1 | 67 | 5.91 | 62.5 | – | > 1700 | pKa [9]: 7.53
27 | CCOc1cc(NS(C)(=O)=O)ccc1Nc1c2ccccc2nc2ccccc12 | 29 | 5.68 | 250 | – | 600 | pKa [9]: 7.55
28 | CC(C)Oc1cc(NS(C)(=O)=O)ccc1N=c1c2ccccc2[nH]c2ccccc12 | – | 5.17 | >500 | – | > 1700 | pKa [9]: 7.51
29 | CS(=O)(=O)Nc1ccc(Nc2c3ccccc3nc3ccccc23)c(N2CCOCC2)c1 | – | 5.26 | – | 100 | > 1600 | –
30 | CS(=O)(=O)Nc1ccc(Nc2c3ccccc3nc3ccccc23)c(NCC(O)CO)c1 (stereo unspecified) | 84 | 6.71 | – | 45 | 219 | –
31 | CN(CCO)c1cc(NS(C)(=O)=O)ccc1Nc1c2ccccc2nc2ccccc12 | – | 5.52 | – | 100 | 1400 | ILS (Mus musculus [4]): 100%
32 | CS(=O)(=O)Nc1ccc(Nc2c3ccccc3nc3ccccc23)c(NC2CCCCC2)c1 | – | 6.3 | – | 45 | 470 | –
33 | CS(=O)(=O)Nc1ccc(Nc2c3ccccc3nc3ccccc23)c(Cl)c1 | – | 5.45 | >500 | – | 1300 | –
34 | CCCCCCCCS(=O)(=O)Nc1ccc(Nc2c3ccccc3nc3ccccc23)c(NC)c1 | 42 | 6.51 | – | 30 | 217 | –
35 | CS(=O)(=O)Nc1ccc(Nc2c3ccccc3nc3ccccc23)c(O)c1 | 88 | 5.53 | 25 | – | 4000 | pKa [9]: 7.56
